A1 apoptosis 2: blocks A1, raising caspase activity; MEF A1-2A-BIM cells, caspase-Glo luminescence, 3 h; percent of clofoctol response, DMSO zero; caspase activation, % (test concentration not listed); 24,000 tested, under 10 active; in the data active means caspase activation above about 5.9%; inconclusive means no clear call, values can overlap the other calls; inactive means below about 2.2%
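System: mouse embryonic fibroblasts co-expressing A1 and BIM (A1-2A-BIM), primed for A1 dependence; amount: 2500 cells/well; doses: 50 nL pinned compound; schedule: cells settled overnight, compound exposure 3 h at 37 °C, 5% CO2; detection: Caspase-Glo 3/7 luminescence, 1 h at room temperature; read-out: Caspase-3/7 activation, seen as rise in luminescence signal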
T cruzi intra: intracellular Trypanosoma cruzi inhibition; AID 651903; intracellular Trypanosoma cruzi in host cells, plate reader; 22,000 tested, 4.9% active; activity score (inhibition), % at 5.01 µM; in the data active means activity score above about 55%; inconclusive means no clear call, values can overlap the other calls;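 further: parasites and compound incubated about four days before reading; 0% = median of neutral control wells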
INS-1E rescue: preserves ATP levels in cytokine-treated INS-1E cells. protection from cytokine-induced ATP loss, % at 10 µM. 20,000 tested, 0.1% active. INS-1E cytokine-induced death, ATP luminescence, 48 h; normalised: neutral wells 0, positive control 100. AID 488910;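 active means mean replicate protection from cytokine-induced ATP loss at least 50% and at least 75% of replicates each reaching 50%; inconclusive means meets only one of the two criteria, mean or replicate share; inactive means fails both the mean and replicate share criteria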
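Assay system: INS-1E rat cells / Quantity: 8000 cells per well / Medium: RPMI without phenol red, 5% FBS / Probe or stimulus: three-cytokine cocktail (IFN-γ, TNF-α, IL-1β) / Dosing: one compound concentration, pin transfer / Timing: 48 h co-treatment, 10 min post-lysis read / Technique: CellTiter-Glo luminescence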
* = called active by the depositor; ? = inconclusive; . = no result shown. The entries come from a sample that favours hits as a whole.

SMILES	A1 apoptosis 2	T cruzi intra	INS-1E rescue
C[C@@H]1CN([C@H](C)CO)C(=O)Cc2cc(NC(=O)Cc3cn(C)c4ccccc34)ccc2O[C@@H]1CN(C)Cc1ccc(Cl)c(Cl)c1	0.8	68.6*	-39.5
COc1ccc(S(=O)(=O)Nc2ccc3c(c2)C(=O)N([C@H](C)CO)C[C@@H](C)[C@H](CN(C)Cc2ccc(C(F)(F)F)cc2)O3)cc1	-0.3	5.1	.
C[C@H]1CN([C@@H](C)CO)C(=O)c2cccc(NC(=O)Nc3ccc(F)cc3)c2O[C@H]1CN(C)Cc1ccc(C(=O)Nc2ccccc2N)cc1	.	58.7*	-17.4
C[C@@H]1CN([C@H](C)CO)C(=O)c2cc(NS(=O)(=O)c3cccs3)ccc2O[C@@H](C)CCCCO[C@@H]1CN(C)Cc1ccccc1	0.3	.	.
C[C@@H]1CN([C@@H](C)CO)C(=O)c2cccc(NC(=O)CCCCCC(=O)Nc3ccccc3N)c2O[C@H]1CN(C)Cc1ccc(Oc2ccccc2)cc1	-0.1	83.9*	-3.0
C[C@H](CO)N1C[C@H](C)[C@H](CN(C)Cc2ccc(Cl)c(Cl)c2)Oc2c(NC(=O)c3ccc(-c4nccs4)cc3)cccc2C1=O	.	60.5*	-40.5
C[C@@H]1CN([C@@H](C)CO)C(=O)c2cccc(NC(=O)c3ccncc3)c2O[C@H]1CN(C)Cc1ccc(C(F)(F)F)cc1	-0.3	77.3*	4.1
C[C@@H]1CCCCO[C@H](CN(C)C(=O)Nc2ccc(C(F)(F)F)cc2)[C@@H](C)CN([C@@H](C)CO)C(=O)c2cc(NC(=O)Nc3ccc(C(F)(F)F)cc3)ccc2O1	0.5	.	.
C[C@H]1CN([C@@H](C)CO)C(=O)Cc2cc(NC(=O)Nc3ccc4c(c3)OCO4)ccc2O[C@H]1CN(C)Cc1ccc(-c2ccccc2)cc1	.	76.4*	-38.9
C[C@@H]1CCCCO[C@@H](CN(C)S(=O)(=O)c2ccccc2)[C@@H](C)CN([C@@H](C)CO)C(=O)c2cc(NC(=O)Cc3ccccc3)ccc2O1	1.0	.	.
COc1ccc(CN(C)C[C@H]2Oc3ccc(NC(=O)Nc4c(C)noc4C)cc3C(=O)N([C@H](C)CO)C[C@@H]2C)cc1	1.0	9.1	-2.6
C[C@H](CO)N1C[C@H](C)[C@H](CN(C)S(=O)(=O)c2cccs2)Oc2ncc(C#Cc3ccc(C(F)(F)F)cc3)cc2C1=O	-1.7	87.0*	-21.3
C[C@@H]1CCCCO[C@@H](CN(C)C(=O)Nc2ccc(C(F)(F)F)cc2)[C@@H](C)CN([C@H](C)CO)C(=O)c2cc(NS(=O)(=O)c3ccc(Cl)cc3)ccc2O1	.	72.3*	-17.2
COc1ccc(S(=O)(=O)Nc2ccc3c(c2)C(=O)N([C@H](C)CO)C[C@H](C)[C@H](CN(C)Cc2ccc(C(F)(F)F)cc2)OCCCC[C@@H](C)O3)cc1	.	65.4*	1.2
C[C@H]1CN([C@@H](C)CO)C(=O)Cc2cc(NC(=O)Nc3ccc(C(F)(F)F)cc3)ccc2O[C@H]1CN(C)CC1CC1	-1.5	9.7	3.9
C[C@@H]1CCCCO[C@H](CN(C)C(=O)CCCN(C)C)[C@@H](C)CN([C@H](C)CO)C(=O)c2cc(NC(=O)c3ccncc3)ccc2O1	-0.7	0.2	-1.7
C[C@@H]1CN([C@H](C)CO)C(=O)Cc2cc(NC(=O)Nc3ccc(F)cc3)ccc2O[C@H]1CN(C)Cc1ccc(Oc2ccccc2)cc1	.	?	-68.0
C[C@@H]1CN([C@H](C)CO)C(=O)c2cc(NS(=O)(=O)c3ccc(F)cc3)ccc2O[C@@H]1CN(C)Cc1ccc(Cl)c(Cl)c1	?	1.5	-16.9
C[C@H](CO)N1C[C@H](C)[C@@H](CN(C)Cc2ccc(C(F)(F)F)cc2)Oc2c(NC(=O)c3ccncc3)cccc2C1=O	0.4	83.3*	-15.1
Cc1ccc(S(=O)(=O)Nc2ccc3c(c2)C(=O)N([C@H](C)CO)C[C@H](C)[C@@H](CN(C)Cc2ccc(C(F)(F)F)cc2)O3)cc1	-2.1	67.5*	2.8
Cc1ccc(S(=O)(=O)N(C)C[C@@H]2Oc3ccc(NC(=O)Nc4ccc(C(F)(F)F)cc4)cc3CC(=O)N([C@@H](C)CO)C[C@@H]2C)cc1	.	?	-56.7
C[C@@H]1CN([C@H](C)CO)C(=O)c2cccc(NC(=O)c3ccc(-c4nccs4)cc3)c2O[C@H]1CN(C)Cc1ccc(C(=O)Nc2ccccc2N)cc1	0.4	43.8	2.7
C[C@H]1CN([C@@H](C)CO)C(=O)c2cc(NC(=O)Nc3ccc(F)cc3)ccc2O[C@H]1CN(C)Cc1ccc(-c2ccccc2)cc1	.	64.9*	-40.9
Cc1ccc(S(=O)(=O)Nc2cccc3c2O[C@@H](CN(C)S(=O)(=O)c2ccc(C)cc2)[C@@H](C)CN([C@@H](C)CO)C3=O)cc1	.	24.0	4.7
Cc1ccc(S(=O)(=O)Nc2ccc3c(c2)CC(=O)N([C@H](C)CO)C[C@@H](C)[C@H](CN(C)Cc2ccc(C(=O)Nc4ccccc4N)cc2)O3)cc1	.	49.4	6.7
SMILES	A1 apoptosis 2	T cruzi intra	INS-1E rescue
C[C@@H]1CN([C@H](C)CO)C(=O)Cc2cc(NC(=O)Nc3ccc(C(F)(F)F)cc3)ccc2O[C@@H]1CN(C)S(=O)(=O)c1ccc(Cl)cc1	0.1	58.4*	5.9
C[C@H](CO)N1C[C@H](C)[C@H](CN(C)Cc2ccc(F)cc2)Oc2ncc(-c3cc4ccccc4o3)cc2C1=O	-0.5	78.3*	.
C[C@@H]1CN([C@H](C)CO)C(=O)c2cccc(NC(=O)c3nc4ccccc4s3)c2O[C@@H]1CN(C)Cc1ccc2c(c1)OCO2	0.3	-15.2	-20.0
C[C@@H]1CCCCO[C@@H](CN(C)C(=O)C2CCCCC2)[C@H](C)CN([C@H](C)CO)C(=O)c2cc(NC(=O)CCCN(C)C)ccc2O1	1.3	.	.
C[C@@H]1CN([C@H](C)CO)C(=O)Cc2cc(NC(=O)C3CC3)ccc2O[C@H]1CN(C)Cc1ccc(C(=O)Nc2ccccc2N)cc1	.	19.3	-1.7
C[C@H](CO)N1C[C@H](C)[C@H](CN(C)Cc2ccc(Oc3ccccc3)cc2)Oc2c(NS(=O)(=O)c3ccccc3)cccc2C1=O	-1.9	21.7	-43.9
Cc1noc(C)c1S(=O)(=O)Nc1cccc2c1O[C@H](CN(C)S(=O)(=O)c1ccc(F)cc1)[C@H](C)CN([C@H](C)CO)C2=O	.	-2.2	-1.1
Cc1noc(C)c1S(=O)(=O)Nc1ccc2c(c1)C(=O)N([C@@H](C)CO)C[C@@H](C)[C@@H](CN(C)Cc1ccc(C(F)(F)F)cc1)O2	.	1.7	-12.8
C[C@@H]1CN([C@H](C)CO)C(=O)c2cccc(NS(=O)(=O)c3ccc(Cl)cc3)c2O[C@H]1CN(C)Cc1ccc(C(=O)O)cc1	0.0	-0.8	8.3
C[C@@H]1CN([C@@H](C)CO)C(=O)c2cccc(NC(=O)C3CCCCC3)c2O[C@@H]1CN(C)Cc1ccc(Oc2ccccc2)cc1	.	16.9	-65.3
C[C@@H]1CN([C@H](C)CO)C(=O)Cc2cc(NC(=O)Nc3ccc4c(c3)OCO4)ccc2O[C@@H]1CN(C)C(=O)Nc1cccc2ccccc12	1.8	-7.5	9.4
CCCN(C)C[C@H]1OCCCC[C@H](C)Oc2ccc(NS(=O)(=O)c3cccs3)cc2C(=O)N([C@@H](C)CO)C[C@H]1C	-1.0	.	.
C[C@H]1CN([C@@H](C)CO)C(=O)c2cc(NC(=O)Nc3ccc(C(F)(F)F)cc3)ccc2O[C@@H]1CN(C)S(=O)(=O)c1cccs1	.	1.7	-12.5
Cc1ccc(S(=O)(=O)Nc2ccc3c(c2)C(=O)N([C@H](C)CO)C[C@H](C)[C@H](CN(C)C(=O)Nc2ccc(C(F)(F)F)cc2)OCCCC[C@@H](C)O3)cc1	-1.0	63.3*	-8.9
